Test results: ChEMBL document CHEMBL1926588, “Sulfur and selenium derivatives of quinazoline and pyrido[2,3-d]pyrimidine: synthesis and study of their potential cytotoxic activity in vitro” (Eur J Med Chem, 2012)

Tests used:
MCF7 [1] = experiment: Induction of apoptosis in human MCF7 cells assessed as cell death at 10 uM after 12 hrs by TUNEL analysis (reference value: 6.02 +/- 0.85%); format: functional
[2] = Permeability of the compound across human Caco2 cells; format: ADME, cell-based; conditions: Caco-2, read-out: permeability
MCF7 [3] = experiment: Induction of apoptosis in human MCF7 cells assessed as cell death at 10 uM by TUNEL analysis; format: functional, cell-based; conditions: TDE = time-dependent effect
MCF7 [4] = experiment: Cell cycle arrest in human MCF7 cells assessed as accumulation at G0/G1 phase at 15 uM after 12 hrs by propidium iodide staining-based flow cytometric analysis (reference value: 57.34 +/- 1.64%); format: functional
MCF7 [5] = experiment: Induction of apoptosis in human MCF7 cells assessed as cell death at 20 uM after 24 hrs by TUNEL analysis relative to control; format: functional
MCF7 [6] = experiment: Cytotoxicity against human MCF7 cells after 72 hrs by MTT assay; format: functional; conditions: MCF7, 72 h
Outline: (§1)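 MTT read-out after 72 h exposure at 37 °C in humidified 5% CO2, with five concentrations between 0.01 and 100. GI50 is 50% growth reduction versus untreated controls, TGI is complete growth inhibition, and LC50 is the concentration killing 50% of cells. Minimum three independent experiments.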

MCF7 [7] = experiment: Induction of apoptosis in human MCF7 cells assessed as cell death at 10 uM after 48 hrs by TUNEL analysis (reference value: 4.23 +/- 1.99%); format: functional
MCF7 [8] = experiment: Induction of apoptosis in human MCF7 cells assessed as cell death at 5 uM after 24 hrs by TUNEL analysis relative to control; format: functional
MCF7 [9] = experiment: Cell cycle arrest in human MCF7 cells assessed as accumulation at subG1 phase at 15 uM after 24 hrs by propidium iodide staining-based flow cytometric analysis (reference value: 2.93 +/- 0.54%); format: functional
MCF7 [10] = experiment: Induction of apoptosis in human MCF7 cells assessed as cell death at 5 uM after 24 hrs by TUNEL analysis (reference value: 9.28 +/- 1.71%); format: functional
MCF7 [11] = experiment: Induction of apoptosis in human MCF7 cells assessed as cell death at 15 uM after 24 hrs by TUNEL analysis (reference value: 5.13 +/- 4.32%); format: functional
MCF7 [12] = experiment: Cell cycle arrest in human MCF7 cells assessed as accumulation at G2/M phase at 15 uM after 24 hrs by propidium iodide staining-based flow cytometric analysis (reference value: 32.37 +/- 7.73%); format: functional
MCF7 [13] = experiment: Cell cycle arrest in human MCF7 cells assessed as accumulation at S phase at 15 uM after 12 hrs by propidium iodide staining-based flow cytometric analysis (reference value: 17.07 +/- 4.00%); format: functional
MCF7 [14] = experiment: Cell cycle arrest in human MCF7 cells assessed as accumulation at S phase at 15 uM after 4 hrs by propidium iodide staining-based flow cytometric analysis (reference value: 19.09 +/- 4.54%); format: functional
MCF7 [15] = experiment: Cell cycle arrest in human MCF7 cells assessed as accumulation at subG1 phase at 15 uM after 4 hrs by propidium iodide staining-based flow cytometric analysis (reference value: 5.90 +/- 1.36%); format: functional
MCF7 [16] = experiment: Cell cycle arrest in human MCF7 cells assessed as accumulation at G0/G1 phase at 15 uM after 24 hrs by propidium iodide staining-based flow cytometric analysis (reference value: 51.83 +/- 5.64%); format: functional
MCF7 [17] = experiment: Induction of apoptosis in human MCF7 cells assessed as cell death at 10 uM after 24 hrs by TUNEL analysis (reference value: 9.82 +/- 2.62%); format: functional
MCF7 [18] = experiment: Induction of apoptosis in human MCF7 cells assessed as cell death at 20 uM after 24 hrs by TUNEL analysis (reference value: 9.56 +/- 1.38%); format: functional
MCF7 [19] = experiment: Cell cycle arrest in human MCF7 cells assessed as accumulation at G0/G1 phase at 15 uM after 4 hrs by propidium iodide staining-based flow cytometric analysis (reference value: 49.38 +/- 4.74%); format: functional
MCF7 [20] = experiment: Cell cycle arrest in human MCF7 cells assessed as accumulation at subG1 phase at 15 uM after 12 hrs by propidium iodide staining-based flow cytometric analysis (reference value: 2.17 +/- 0.24%); format: functional
MCF7 [21] = experiment: Induction of apoptosis in human MCF7 cells assessed as cell death at 10 uM after 4 hrs by TUNEL analysis (reference value: 5.85 +/- 5.21%); format: functional
MCF7 [22] = experiment: Cell cycle arrest in human MCF7 cells assessed as accumulation at S phase at 15 uM after 24 hrs by propidium iodide staining-based flow cytometric analysis (reference value: 12.39 +/- 1.54%); format: functional
[23] = Cytotoxicity against human HTB-54 cells after 72 hrs by MTT assay; format: functional; conditions: HTB-54, 72 h; outline: as §1
MCF7 [24] = experiment: Cell cycle arrest in human MCF7 cells assessed as accumulation at G2/M phase at 15 uM after 4 hrs by propidium iodide staining-based flow cytometric analysis (reference value: 21.60 +/- 5.37%); format: functional
[25] = Cytotoxicity against human 184B5 cells after 72 hrs by MTT assay; format: cell-based; outline: as §1
MCF7 [26] = experiment: Cell cycle arrest in human MCF7 cells assessed as accumulation at G2/M phase at 15 uM after 12 hrs by propidium iodide staining-based flow cytometric analysis (reference value: 22.11 +/- 3.86%); format: functional
MCF7 [27] = experiment: Induction of apoptosis in human MCF7 cells assessed as cell death at 1 uM after 24 hrs by TUNEL analysis (reference value: 6.12 +/- 1.61%); format: functional
CCRF-CEM = experiment: Cytotoxicity against human CCRF-CEM cells after 72 hrs by MTT assay; format: functional; outline: as §1
HT-29 = experiment: Cytotoxicity against human HT-29 cells after 72 hrs by MTT assay; format: functional; conditions: HT-29, 72 h; outline: as §1
[28] = read-out: LC50 (the source's name)

Structure (SMILES): [SeH]c1nc([SeH])c2ccccc2n1
- Activity (MCF7 [1]): 12.26%
- Papp [2]: 4.67 ×10⁻⁶ cm/s
- Activity (MCF7 [3]): tde
- Activity (MCF7 [4]): 56.21%
- fold change (FC) (MCF7 [5]): 9
- GI50 (MCF7 [6]): 2.92 µM
- LC50 (MCF7 [6]): > 100 µM
- TGI (MCF7 [6]): 22.9 µM
- Activity (MCF7 [7]): 58.31%
- fold change (FC) (MCF7 [8]): 1.7
- Activity (MCF7 [9]): 3.46%
- Activity (MCF7 [10]): 16.32%
- Activity (MCF7 [11]): 76.82%
- Activity (MCF7 [12]): 34.67%
- Activity (MCF7 [13]): 18.36%
- Activity (MCF7 [14]): 23.29%
- Activity (MCF7 [15]): 3.98%
- Activity (MCF7 [16]): 47.77%
- Activity (MCF7 [17]): 27.29%
- Activity (MCF7 [18]): 87.55%
- Activity (MCF7 [19]): 52.09%
- Activity (MCF7 [20]): 2.37%
- Activity (MCF7 [21]): 6.01%
- Activity (MCF7 [22]): 15.75%
- GI50 [23]: 5.98 µM
- TGI [23]: 65.9 µM
- CC50 [23, 28]: > 100 µM
- Activity (MCF7 [24]): 21.21%
- GI50 at 72 h ([25]; 184B5 cells): 0.49 µM
- LC50 ([25]; 184b5, 72 h): 6.63 µM
- TGI ([25]; 184b5, 72 h): 2.5 µM
- Activity (MCF7 [26]): 25.63%
- Activity (MCF7 [27]): 2.76%
- GI50 (CCRF-CEM): 2.99 µM
- TGI (CCRF-CEM): 6.01 µM
- CC50 (CCRF-CEM; [28]): 9.03 µM
- GI50 (HT-29): 8.98 µM
- TGI (HT-29): 45.2 µM
- CC50 (HT-29; [28]): 87.9 µM
